# Bioassay records (PubChem)
# Sampled rows, rich in hits. Any-hit rate of the full collection: about 2.5%.
# SIAE primary – inhibitors of human sialic acid acetylesterase SIAE | inhibition, % at 9.66 µM | Q9HAT2 | 370,000 tested, 0.69% active | AID 1053197 | SIAE FP-Rh probe binding, fluorescence polarization;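 active means inhibition above a cutoff: mean of compounds within the control limits plus 3 SD of those, cut at about 17% in these data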
# rCAG RNA binder – binds r(CAG) RNA repeats | r(CAG) RNA repeat, TO-PRO-1 dye displacement fluorescence | inhibition, % at 3 µM | 370,000 tested, 1.3% active | AID 651821;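 active means inhibition above the plate cutoff, the mean of all test compounds on that plate plus 3 SD, cut at about 35% in these data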;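 further: higher means more dye released from RNA so lower well fluorescence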
# ABHD4 inh – inhibitors of mouse ABHD4 | Q8VD66 | purified mABHD4, FP-Rh probe fluorescence polarization | inhibition, % at 8.92 µM | 370,000 tested, 0.54% active;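 active means inhibition exceeding the mean over every tested compound plus 3 SD, cut at about 30% in these data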
#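 assay system = mABHD4 protein | compound dosing = single nominal dose of 8.92 µM, 0.89% DMSO final | read-out basis = percent inhibition of probe binding, normalized to plate controls | schedule = Enzyme–compound pre-incubation 45 min, then probe 60 min, both 25 °C | detection = fluorescence polarization, excitation 525 nm, emission 598 nm, BODIPY TMR filters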
# HTRA1 inhibitor – blocks human HTRA1 serine peptidase. Q92743. recombinant HTRA1, FP-rhodamine activity-based probe, fluorescence polarization. inhibition, % at 5.96 µM. 340,000 tested, 0.5% active; in the data active means inhibition above about 36%
# Target sequence (Q92743 whole entry, looked up): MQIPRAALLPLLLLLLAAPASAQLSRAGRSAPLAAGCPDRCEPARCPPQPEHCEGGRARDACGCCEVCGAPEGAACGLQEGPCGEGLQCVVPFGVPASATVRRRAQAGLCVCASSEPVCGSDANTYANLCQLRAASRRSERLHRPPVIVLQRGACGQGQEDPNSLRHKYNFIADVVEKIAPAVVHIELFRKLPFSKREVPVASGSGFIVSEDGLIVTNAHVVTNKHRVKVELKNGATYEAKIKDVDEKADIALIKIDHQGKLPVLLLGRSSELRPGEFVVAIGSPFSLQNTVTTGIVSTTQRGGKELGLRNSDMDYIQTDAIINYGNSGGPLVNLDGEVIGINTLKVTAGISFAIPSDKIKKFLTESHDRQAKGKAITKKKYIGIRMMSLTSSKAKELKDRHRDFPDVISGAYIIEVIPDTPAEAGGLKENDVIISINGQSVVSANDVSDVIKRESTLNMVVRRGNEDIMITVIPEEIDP
# TCR CD3 inh – human TCR-CD3 binding inhibition; TAMRA-labeled TCR probe fluorescence, biochemical; AID 651800; 360,000 tested, 0.37% active; inhibition, % at 9.4 µM; in the data active means inhibition above about 19%;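 further: recombinant mutant TCR 2C K166C tagged with TAMRA read by polarization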
# SIAE inh conf – human SIAE inhibition, confirmation | shares compounds with SIAE primary | SIAE FP-Rh activity-based probe, fluorescence polarization | inhibition, % at 9.66 µM | 2,300 tested, 13% active | AID 1117263;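 active means mean inhibition of the replicates above the hit cutoff set in the primary screen, cut at about 17% in these data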;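 further: inhibitors lower polarization as more probe stays unbound to SIAE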
# A number is an active result; 0 = inactive; - = no result given.
SMILES,SIAE primary,rCAG RNA binder,ABHD4 inh,HTRA1 inhibitor,TCR CD3 inh,SIAE inh conf
COc1ccc(Nc2cc(C)nc3ccc(OC)cc23)cc1,19,0,0,0,0,0
COc1cccc(NC(=S)NN=C2CCC(C(C)(C)C)CC2)c1 (centres undefined),19,0,0,0,0,0
O=C(c1cc(COc2c(F)cccc2F)on1)N1CCN(C2CCCCC2)CC1,0,0,0,0,0,-
O=C(Nc1nnc(S(=O)(=O)N2CCOCC2)s1)c1ccccc1,0,0,0,0,0,-
Cc1ccc2cccc(N)c2n1,32,0,0,0,0,0
Cn1c(CCc2nc3ccccc3[nH]2)n[nH]c1=S,0,0,0,0,0,-
CCCCOc1ccc(Nc2nc(C)cc(C)c2C#N)cc1,0,0,0,0,0,-
CC(Sc1ccc(Cl)cc1)C(=O)NCC(c1ccco1)N1CCCCC1 (centres undefined),63,0,0,0,0,0
Cc1cccc(NC(=S)N(Cc2ccc(Cl)cc2)Cc2ccc(C(=O)O)cc2)c1,0,0,0,0,0,-
O=S(=O)(/N=S1\CC=CCN1S(=O)(=O)c1ccccc1)c1ccccc1 (centres undefined),20,0,0,0,0,0
COc1ccc(C(=O)NN=C2CCCC2)cc1,20,0,0,0,0,0
O=C(NNc1c2ccccc2nc2ccccc12)c1cccc(O)c1,18,0,0,0,0,0
COc1ccc(CNc2ncc(-c3ccc(F)cc3)n2C)c2ccccc12,17.8,0,0,0,0,0
CCn1c(C(=O)O)c(CC(=O)Nc2ccccc2F)c2ccccc21,0,0,0,0,0,-
COc1cccc(-c2nc(CS(=O)(=O)CC(=O)NCCCc3ccccc3)c(C)o2)c1,0,0,0,0,0,-
O=C(CN1C(=O)NC2(CCCC2)C1=O)N1CCCSC1=Nc1ccccc1,23,0,0,0,0,69
COc1ccccc1Nc1nc2ccc(C)cc2cc1C#N,0,0,0,0,0,-
O=C(c1ccccc1)N1CCN(c2ccc([N+](=O)[O-])c(NCc3cccnc3)c2)CC1,0,0,0,0,0,-
CCC(=O)Nc1cccc(C(=O)Nc2nccs2)c1,0,0,0,0,0,-
CCN(CC)c1ccc(/C=N/NC(=O)c2nnn(-c3nonc3N)c2C(C)C)c(O)c1,17,0,0,0,0,0
CN[C@H](C)C(=O)NC[C@H]1O[C@@H](n2ccc(N)nc2=O)[C@H](O)[C@@H]1O,0,0,0,0,0,-
COc1cccc(CNC(=O)c2cccc(NC(=O)C3=C(C)OCCS3)c2)c1,21,0,0,0,0,0
Cn1c(-c2ccc([N+](=O)[O-])cc2)nc2ccccc21,0,0,0,0,0,-
N#C/C(=N\Nc1ccc(S(=O)(=O)N2CCCCC2)cc1)C(N)=S,0,0,0,0,0,-
CCOc1ccc(OCC(O)CNC2CCN(Cc3ccccc3)CC2)cc1 (centres undefined),0,0,0,0,0,-
SMILES,SIAE primary,rCAG RNA binder,ABHD4 inh,HTRA1 inhibitor,TCR CD3 inh,SIAE inh conf
CC(OC(=O)/C=C/c1cccc(Cl)c1)C(=O)NC1CCCCC1C (centres undefined),17,0,0,0,0,0
N#Cc1cccc(NC(=O)CSc2ccc3c4c(cccc24)C(=O)c2ccccc2-3)c1,57,0,0,0,0,48
CCCCCn1cc(CCC(=O)Nc2ccc(N(C)c3ccccn3)cc2)c2ccccc21,26,0,0,-,0,27
Cn1c(SCc2ccccc2)nnc1-c1cnccn1,20,0,0,0,0,0
COc1ccc(C(=O)NCCSCc2ccccc2)cc1OC,0,0,0,0,0,-
COc1cc(/C=C(\C(=O)O)c2ccc(S(=O)(=O)N3CCCC3)s2)cc(OC)c1,0,0,0,0,0,-
COc1ccccc1N1CCN(C(=O)c2ccc3nc(-c4ccco4)c(-c4ccco4)nc3c2)CC1,0,0,0,0,0,-
CC(OC(=O)C1CCN(S(=O)(=O)c2ccc(Cl)cc2)CC1)C(=O)NC1CCCCC1C (centres undefined),19,0,0,0,0,0
CNc1snc(C)c1C(=O)OCC(=O)N(C)Cc1ccccc1,0,0,0,0,0,-
CC1(C)CC(=O)C2=C(C1)N(c1ccc(F)cc1)C(N)=C(C#N)C2c1cccs1 (centres undefined),31,0,0,0,0,0
COc1ccc(CN(Cc2ccc(C(=O)O)cc2)C(=S)Nc2ccccc2Cl)cc1OC,0,0,0,0,0,-
